Experimental findings from ChEMBL document CHEMBL4251609, “Substrate-derived triazolo- and azapeptides as inhibitors of cathepsins K and S” (Eur J Med Chem, 2018) are described below.

Calls of active or inactive are those of the source. No cut-off for these calls is given here. Where only a bound is given, the exact number is not on record here.

For assay [1], the target named is T1, Cathepsin S (Homo sapiens, UniProt P25774). The assay is described as follows: Reversible competitive inhibition of human cathepsin S using fluorogenic AMC-derived peptide substrate assessed as reduction in residual activity at pH 7.4 preincubated for 30 mins followed by substrate addition. The following applies: read-out: Ki. The essentials: (§1)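 Ki values for cathepsin S determined at pH 5.5 and again at pH 7.4, a pH at which this enzyme stays stable and active, to compare the two conditions.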
Target sequence in this assay (P25774 whole entry): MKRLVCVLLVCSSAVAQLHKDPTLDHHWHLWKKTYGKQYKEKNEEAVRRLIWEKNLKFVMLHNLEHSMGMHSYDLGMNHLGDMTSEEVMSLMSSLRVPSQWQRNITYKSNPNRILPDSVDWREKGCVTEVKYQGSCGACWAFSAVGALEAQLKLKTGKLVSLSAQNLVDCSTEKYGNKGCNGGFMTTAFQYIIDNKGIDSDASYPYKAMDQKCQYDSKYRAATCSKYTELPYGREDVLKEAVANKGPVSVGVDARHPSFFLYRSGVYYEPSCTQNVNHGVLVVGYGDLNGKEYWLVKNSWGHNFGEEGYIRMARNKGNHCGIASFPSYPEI

Assay [2] concerns the target T2, Neutrophil elastase (Homo sapiens) (UniProt P08246).
T2 sequence (whole entry): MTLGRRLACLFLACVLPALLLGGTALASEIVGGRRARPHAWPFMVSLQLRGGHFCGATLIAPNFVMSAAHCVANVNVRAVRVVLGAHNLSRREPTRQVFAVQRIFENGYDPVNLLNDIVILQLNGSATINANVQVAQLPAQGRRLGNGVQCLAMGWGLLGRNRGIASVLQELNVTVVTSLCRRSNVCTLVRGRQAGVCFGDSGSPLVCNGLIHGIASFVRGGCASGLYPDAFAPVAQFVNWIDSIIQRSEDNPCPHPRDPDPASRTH
The assay is described as follows: Inhibition of human neutrophil elastase incubated for 30 mins using Abz-Ala-Pro-Glu-Glu-Ile-Met-Arg-Arg-Gln-(3-NO2-Tyr) substrate.

In assay [3] the target is T3, Cathepsin K (Homo sapiens) (UniProt P43235).
T3 sequence (whole entry): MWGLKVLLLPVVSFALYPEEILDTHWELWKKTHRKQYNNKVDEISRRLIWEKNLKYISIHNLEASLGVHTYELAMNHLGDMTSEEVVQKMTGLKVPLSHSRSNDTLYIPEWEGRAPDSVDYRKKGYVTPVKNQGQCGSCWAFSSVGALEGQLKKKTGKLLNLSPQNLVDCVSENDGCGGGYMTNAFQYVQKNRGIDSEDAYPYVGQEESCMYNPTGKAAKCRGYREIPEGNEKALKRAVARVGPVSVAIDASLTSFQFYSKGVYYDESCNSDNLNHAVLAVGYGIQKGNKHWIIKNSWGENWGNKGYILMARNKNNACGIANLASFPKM
The experiment in a line: Inhibition of human cathepsin K using fluorogenic AMC-derived peptide substrate assessed as reduction in residual activity preincubated for 30 mins followed by substrate addition.

For assay [4], the target named is T4, Cathepsin K (Homo sapiens, UniProt P43235).
T4 sequence (P43235 whole entry): T3 sequence (whole entry)
The experiment in a line: Reversible competitive inhibition of human cathepsin K using fluorogenic AMC-derived peptide substrate assessed as reduction in residual activity preincubated for 30 mins followed by substrate addition. A digest of the protocol:
(§2)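 Inhibition constants (Ki) determined at pH 5.5, with reversibility and competitive mode also assessed.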

The target in assay [5] is T5, Pro-cathepsin H (Homo sapiens, UniProt P09668).
T5 sequence (P09668 whole entry): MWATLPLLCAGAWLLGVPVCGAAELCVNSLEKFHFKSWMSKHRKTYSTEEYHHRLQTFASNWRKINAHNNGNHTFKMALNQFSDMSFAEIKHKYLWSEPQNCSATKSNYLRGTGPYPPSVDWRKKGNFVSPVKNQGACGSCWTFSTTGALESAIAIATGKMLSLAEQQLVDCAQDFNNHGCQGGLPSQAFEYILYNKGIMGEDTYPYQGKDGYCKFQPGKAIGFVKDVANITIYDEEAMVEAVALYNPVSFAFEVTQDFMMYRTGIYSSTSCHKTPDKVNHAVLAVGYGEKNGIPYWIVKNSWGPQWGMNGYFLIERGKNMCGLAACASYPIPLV
The assay is described as follows: Reversible competitive inhibition of human cathepsin H using fluorogenic AMC-derived peptide substrate assessed as reduction in residual activity preincubated for 30 mins followed by substrate addition.

Assay [6] concerns the target 72 kDa type IV collagenase (Homo sapiens) (UniProt P08253). The experiment in a line: Inhibition of human recombinant MMP-2 expressed in CHO cells incubated for 30 mins by Mca-Arg-Pro-Pro-Gly-Phe-Ser-Ala-Phe-Lys(Dnp) substrate. Type of assay: cell-based.
In assay [7] the target is Cathepsin D (Homo sapiens) (UniProt P07339). The experiment in a line: Inhibition of human cathepsin D incubated for 30 mins using Mca-Gly-Lys-Pro-Ile-Leu-Phe-Phe-Arg-Leu-Lys(Dnp)-D-Arg-NH2 substrate.
Cathepsin D (Homo sapiens), sequence (P07339 65-162 limits assumed): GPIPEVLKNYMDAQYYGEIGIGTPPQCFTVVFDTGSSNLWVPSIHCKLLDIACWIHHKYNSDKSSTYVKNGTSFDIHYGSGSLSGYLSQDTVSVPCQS
Cathepsin D (Homo sapiens), sequence (P07339 169-412 limits assumed): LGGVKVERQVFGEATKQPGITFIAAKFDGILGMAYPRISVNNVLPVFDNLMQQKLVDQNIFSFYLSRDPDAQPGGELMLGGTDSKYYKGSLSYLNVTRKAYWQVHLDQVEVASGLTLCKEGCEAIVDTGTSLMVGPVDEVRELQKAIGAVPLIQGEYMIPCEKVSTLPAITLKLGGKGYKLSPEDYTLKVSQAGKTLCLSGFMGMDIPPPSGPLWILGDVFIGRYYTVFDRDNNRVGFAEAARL
The target of assay [8] is T6, Pro-cathepsin H (Homo sapiens) (UniProt P09668).
T6 sequence (whole entry): T5 sequence (P09668 whole entry)
The experiment in a line: Inhibition of human cathepsin H using fluorogenic AMC-derived peptide substrate assessed as reduction in residual activity preincubated for 30 mins followed by substrate addition.

The target in assay [9] is T7, Procathepsin L (Homo sapiens, UniProt P07711). The experiment in a line: Reversible competitive inhibition of human cathepsin L using fluorogenic AMC-derived peptide substrate assessed as reduction in residual activity preincubated for 30 mins followed by substrate addition. The essentials:
as §2
Target sequence in this assay (P07711 whole entry): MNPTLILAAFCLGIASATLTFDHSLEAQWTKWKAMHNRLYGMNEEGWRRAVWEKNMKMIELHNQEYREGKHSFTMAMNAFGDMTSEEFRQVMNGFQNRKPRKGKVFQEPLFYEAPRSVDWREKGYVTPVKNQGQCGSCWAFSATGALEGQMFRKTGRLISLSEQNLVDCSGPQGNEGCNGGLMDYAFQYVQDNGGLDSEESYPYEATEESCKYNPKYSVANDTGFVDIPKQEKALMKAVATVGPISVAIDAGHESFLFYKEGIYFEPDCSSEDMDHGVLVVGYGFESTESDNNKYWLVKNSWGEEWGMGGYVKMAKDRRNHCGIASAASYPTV

For assay [10], the target named is T1, Cathepsin S. The experiment in a line: Reversible inhibition of human cathepsin S at 300 uM in presence of excess Z-LR-AMC.
Target sequence in this assay (P25774 115-331 limits assumed): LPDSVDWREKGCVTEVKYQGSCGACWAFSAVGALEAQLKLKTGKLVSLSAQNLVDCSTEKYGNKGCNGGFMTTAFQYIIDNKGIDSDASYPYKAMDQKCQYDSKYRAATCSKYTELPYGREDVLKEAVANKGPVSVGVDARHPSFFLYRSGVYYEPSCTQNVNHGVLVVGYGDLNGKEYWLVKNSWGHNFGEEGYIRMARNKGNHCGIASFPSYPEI
In assay [11] the target is Trypsin (Homo sapiens) (UniProt P07477+P07478+P35030). The assay is described as follows: Inhibition of trypsin (unknown origin) incubated for 30 mins using Abz-Thr-Pro-Arg-Ser-Ala-Leu-Gln-EDDnp substrate. Format: protein assay.
The target of assay [12] is T1, Cathepsin S. The assay is described as follows: (§3) Reversible competitive inhibition of human cathepsin S using fluorogenic AMC-derived peptide substrate assessed as reduction in residual activity at pH 5.5 preincubated for 30 mins followed by substrate addition. Particulars: read-out: Ki. A digest of the protocol:
as §1
Target sequence in this assay (P25774 whole entry): as the sequence (P25774 whole entry) above

The species entered for assay [13] is Homo sapiens. The assay is described as follows: Inhibition of chymotrypsin (unknown origin) incubated for 30 mins using Abz-Thr-Pro-Phe-Ser-Gly-Gln-EDDnp substrate.
In assay [14] the target is Cathepsin B (Homo sapiens) (UniProt P07858). The assay is described as follows: Inhibition of human cathepsin B.
Assay [15] deals with T1, Cathepsin S. The assay is described as follows: Inhibition of human cathepsin S using fluorogenic AMC-derived peptide substrate assessed as reduction in residual activity preincubated for 30 mins followed by substrate addition.
Target sequence in this assay (P25774 115-331 limits assumed): as the sequence (P25774 115-331 limits assumed) above
Assay [16] addresses T1, Cathepsin S. The experiment in a line: Inhibition of human cathepsin S at 300 uM preincubated for 30 mins followed by Biot-(PEG)2-Ahx-LeuValGly-DMK addition measured after 1 hr by chemiluminescence assay.
Target sequence in this assay (P25774 115-331 limits assumed): as above
The target in assay [17] is T1, Cathepsin S. The description is as §3. The essentials:
as §1
Target sequence in this assay (P25774 115-331 limits assumed): as above

The target in assay [18] is T7, Procathepsin L. The experiment in a line: Inhibition of human cathepsin L using fluorogenic AMC-derived peptide substrate assessed as reduction in residual activity preincubated for 30 mins followed by substrate addition.
Target sequence in this assay (P07711 114-333 limits assumed): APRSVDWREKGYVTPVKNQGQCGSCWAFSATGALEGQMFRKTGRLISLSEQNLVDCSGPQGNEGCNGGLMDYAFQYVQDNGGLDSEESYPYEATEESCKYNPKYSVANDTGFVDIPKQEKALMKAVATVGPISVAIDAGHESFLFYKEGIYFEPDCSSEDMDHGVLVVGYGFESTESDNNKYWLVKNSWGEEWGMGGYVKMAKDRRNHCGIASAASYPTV
Assay [19] addresses T4, Cathepsin K. The assay is described as follows: Inhibition of human cathepsin K.
Assay [20] has as its target T3, Cathepsin K (Homo sapiens). The experiment in a line: Inhibition of human cathepsin K […] activity assessed as normalized bradykinin equivalents ratio at 1 uM pre-incubated for 15 mins before kallidin substrate addition by competitive enzyme immunoassay (reference value: <0.5%). Further details: scale not given: the % may be the effect or the level left.
Assay [21] concerns the target T3, Cathepsin K (Homo sapiens). The experiment in a line: Inhibition of human cathepsin K […] activity assessed as normalized bradykinin equivalents ratio at 1 uM pre-incubated for 15 mins before bradykinin substrate addition by competitive enzyme immunoassay (reference value: <0.5%). More on the design: scale not given: the % may be the effect or the level left.

72 kDa type IV collagenase (Homo sapiens), sequence (P08253 110-660 limits assumed): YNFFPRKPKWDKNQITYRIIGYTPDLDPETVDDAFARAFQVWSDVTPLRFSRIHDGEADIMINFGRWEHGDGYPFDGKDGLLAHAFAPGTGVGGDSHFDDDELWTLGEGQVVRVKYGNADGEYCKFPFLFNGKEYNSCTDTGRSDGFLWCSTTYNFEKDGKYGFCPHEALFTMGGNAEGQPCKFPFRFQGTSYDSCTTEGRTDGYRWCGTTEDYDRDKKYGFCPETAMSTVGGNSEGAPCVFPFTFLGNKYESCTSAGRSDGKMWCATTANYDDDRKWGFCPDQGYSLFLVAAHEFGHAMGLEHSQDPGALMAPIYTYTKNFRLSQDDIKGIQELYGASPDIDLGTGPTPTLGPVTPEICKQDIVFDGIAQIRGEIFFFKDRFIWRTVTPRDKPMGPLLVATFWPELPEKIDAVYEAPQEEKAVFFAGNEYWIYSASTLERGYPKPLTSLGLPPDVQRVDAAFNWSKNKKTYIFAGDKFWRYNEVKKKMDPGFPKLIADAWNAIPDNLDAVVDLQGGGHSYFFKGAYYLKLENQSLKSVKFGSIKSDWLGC

With `CSCC[C@H](NC(=O)[C@@H]1CCCN1C(=O)[C@H](Cc1c[nH]cn1)NC(=O)[C@H](Cc1c[nH]c2ccccc12)NC(=O)[C@H](CCCNC(=N)N)NC(=O)CNC(C)=O)C(=O)NCc1cn([C@@H](C)C(=O)N2CCC[C@H]2C(=O)N[C@@H](Cc2c[nH]c3ccccc23)C(=O)N[C@@H](CCC(=O)O)C(=O)N[C@H](C)C(=O)N[C@H](CCCNC(=N)N)C(N)=O)nn1`, the Ki was 42 µM in [1]; 10 µM in assay [4]; “Not Active” in assay [5]; 30 µM in [9]; 15 µM in assay [12]. For the same compound, the inhibition result in [2], in assay [6], in assay [7], in assay [8], in [10] and in assay [11] was “inactive” throughout. Besides, the inhibition result in [13] and in assay [14] was “inactive” in each case. Further, the inhibition entry in [3], in assay [15], in assay [16], in assay [17] and in [18] was “Active” in each case.
In assay [19], `CC(C)(F)C[C@H](N[C@@H](c1ccc(-c2ccc(S(C)(=O)=O)cc2)cc1)C(F)(F)F)C(=O)NC1(C#N)CC1` [ODANACATIB] had a Ki of 0.00018 µM.
As to `CCCNC(=O)[C@H]1O[C@@H]1C(=O)N[C@H](C(=O)N1CCC[C@H]1C(=O)O)[C@@H](C)CC`, the Activity in assay [20] and in assay [21] was less than 0.5% throughout.

A word on the Ki: it is the dissociation constant of the complex between target and ligand, obtained from inhibition or displacement.
